Measurements reported in ChEMBL document CHEMBL3792366, “Role of disulfide linkage in action of bis(dialkylaminethiocarbonyl)disulfides as potent double-Edged microbicidal spermicide: Design, synthesis and biology” (Eur J Med Chem, 2016).
Converted amounts (≈) assume the structure as drawn. The source made the active and inactive calls. No cut-off for these calls is given here.

Key:
Trichomonas vaginalis [1] = test: Antitrichomonas activity against metronidazole-resistant trophozoite stage of Trichomonas vaginalis ATCC 50143 assessed as cell viability under anaerobic condition after 48 hrs by trypan blue exclusion assay; format: functional; conditions: ATCC 50143, 48 h
Outline: (§1)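 Log-phase T. vaginalis grown in TYM with 10% FCS, vitamin mix and penicillin/streptomycin at 37 °C. Compounds were made as 100 µg/mL DMSO stocks and serially diluted in TYM down to 0.1 µg/mL; DMSO/TYM served as vehicle. Parasites were incubated anaerobically at 37 °C, and viability was checked by trypan blue exclusion from 3 to 48 h. MIC = lowest concentration killing all cells by 48 h; each test was repeated three times.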

Cryptococcus neoformans = test: Antifungal activity against Cryptococcus neoformans after 48 hrs by broth microdilution method; format: functional
Outline: (§2)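 NCCLS broth microdilution in RPMI 1640 buffered with MOPS; starting inoculum 1–5 × 10^3 CFU/mL; plates incubated at 35 °C; MIC read after 48 h.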

Trichomonas vaginalis [2] = test: Selectivity ratio of MIC for metronidazole-resistant trophozoite stage of Trichomonas vaginalis ATCC 50143 to MIC for metronidazole-susceptible trophozoite stage of Trichomonas vaginalis; format: functional
Candida albicans = test: Antifungal activity against Candida albicans after 48 hrs by broth microdilution method; format: functional; outline: as §2
Trichomonas vaginalis [3] = test: Potency index, ratio of metronidazole MIC to compound MIC for metronidazole-resistant trophozoite stage of Trichomonas vaginalis ATCC 50143; format: functional
[4] = Spermicidal activity in human sperms assessed as motility measured within 30 secs by phase contrast microscopy; format: functional, Sperm
Outline: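 Liquefied human semen (0.05 mL) was added to 0.25 mL test solution and vortexed 10 s at low speed. Motile sperm were scored visually under phase contrast in five fields within 30 s; assays in triplicate; MEC = minimum effective concentration.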

Candida parapsilosis = test: Antifungal activity against Candida parapsilosis ATCC 22019 after 48 hrs by broth microdilution method; format: functional; conditions: Lodderomyces parapsilosis, ATCC 22019, 48 h; outline: as §2
Sporothrix schenckii = test: Antifungal activity against Sporothrix schenckii after 48 hrs by broth microdilution method; format: functional; outline: as §2
[5] = test system: Trichophyton mentagrophytes; test: Antifungal activity against Trichophyton mentagrophytes after 48 hrs by broth microdilution method; format: functional; outline: as §2
Trichomonas vaginalis [6] = test: Antitrichomonas activity against trophozoite stage of Trichomonas vaginalis clinical isolate assessed as cell viability under anaerobic condition after 48 hrs by trypan blue exclusion assay; format: functional; outline: as §1
Trichomonas vaginalis [7] = test: Antitrichomonas activity against metronidazole-susceptible Trichomonas vaginalis in sc dosed mouse assessed as spleen weight at 5 ug administered daily measured after 7 days (reference value: 0.59 g); format: functional
Trichomonas vaginalis [8] = test: Antitrichomonas activity against metronidazole-susceptible Trichomonas vaginalis in sc dosed mouse assessed as pustule formation at 5 ug administered daily measured after 7 days (reference value: 190 mm'2); format: functional
Trichomonas vaginalis [9] = test: Antitrichomonas activity against metronidazole-susceptible Trichomonas vaginalis in sc dosed mouse assessed as pustule formation at 5 ug administered daily measured after 5 days (reference value: 109 mm'2); format: functional
[10] = Toxicity in Lactobacillus jensenii ATCC 25258 after 72 hrs
HeLa = test: Cytotoxicity against human HeLa cells after 5 hrs by lactate dehydrogenase release assay; format: cell-based
Outline: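 HeLa cells were seeded at 2×10^4/well in triplicate and grown 24 h at 37 °C in 5% CO2. The DMEM was then replaced with medium holding serially diluted compound, and plates were incubated 5 h. LDH release in the supernatant was measured colorimetrically at 490 nm, and IC50 was derived from it.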

Trichomonas vaginalis [11] = test: Antitrichomonas activity against Trichomonas vaginalis assessed as reduction in free thiol levels in parasite membrane at MIC after 24 hrs by fluorescence microscopy; format: functional, organism-based
[12] = Selectivity index, ratio of IC50 for Lactobacillus jensenii ATCC 25258 to MIC for trophozoite stage of Trichomonas vaginalis clinical isolate
[13] = Selectivity index, ratio of IC50 for Lactobacillus jensenii ATCC 25258 to MIC for metronidazole resistant trophozoite stage of Trichomonas vaginalis ATCC 50143
Oryctolagus cuniculus [14] = test: In vivo spermicidal activity in Belgian rabbit assessed as decrease in pregnancy rate administered via intravaginal instillation measured 30 to 34 days post gestation period; format: functional, organism-based
Outline: (§3)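 Young adult female Belgian rabbits. Compound was blended into K-Y Jelly, with plain jelly for controls. Two mL of jelly was instilled 10–12 cm deep into the vagina by catheter, with the animal supine.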

Oryctolagus cuniculus [15] = test: In vivo spermicidal activity in Belgian rabbit assessed as decrease in pregnancy rate at 15 mg via intravaginal instillation measured 30 to 34 days post gestation period; format: functional; outline: as §3
Oryctolagus cuniculus [16] = test: In vivo spermicidal activity in Belgian rabbit assessed as decrease in litter size at 10 mg via intravaginal instillation measured 30 to 34 days post gestation period; format: functional; design: scale not given: the % may be the effect or the level left; outline: as §3
Sperm = test: Spermicidal activity in human sperm assessed as decrease in free thiol levels in sperm membrane at MEC after 15 mins by mBBr dye based fluorescence microscopy; format: functional, cell membranes
Outline: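 Semen (0.5 mL) was incubated with 2.5 mL of compound at MEC, or saline, for 15 min at room temperature. Sperm were pelleted at 700×g, washed in PBS and labelled with 0.5 mM (final) mBBr for 15 min in the dark. After washing, cells were imaged by epifluorescence (UV1A filter) at equal exposure times.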

Oryctolagus cuniculus [17] = test: In vivo spermicidal activity in Belgian rabbit assessed as decrease in pregnancy rate at 20 mg via intravaginal instillation measured 30 to 34 days post gestation period; format: functional; outline: as §3
Oryctolagus cuniculus [18] = test: In vivo spermicidal activity in Belgian rabbit assessed as decrease in litter size at 15 mg via intravaginal instillation measured 30 to 34 days post gestation period; format: functional; design: scale not given: the % may be the effect or the level left; outline: as §3
Oryctolagus cuniculus [19] = test: In vivo spermicidal activity in Belgian rabbit assessed as decrease in pregnancy rate at 10 mg via intravaginal instillation measured 30 to 34 days post gestation period; format: functional; outline: as §3
Oryctolagus cuniculus [20] = test: In vivo spermicidal activity in Belgian rabbit assessed as decrease in litter size at 20 mg via intravaginal instillation measured 30 to 34 days post gestation period; format: functional; design: scale not given: the % may be the effect or the level left; outline: as §3
Oryctolagus cuniculus [21] = test: In vivo spermicidal activity in Belgian rabbit assessed as decrease in pregnancy rate at 25 mg via intravaginal instillation measured 30 to 34 days post gestation period; format: functional; outline: as §3
Oryctolagus cuniculus [22] = test: In vivo spermicidal activity in Belgian rabbit assessed as decrease in litter size at 50 mg via intravaginal instillation measured 30 to 34 days post gestation period; format: functional; design: scale not given: the % may be the effect or the level left; outline: as §3
Oryctolagus cuniculus [23] = test: In vivo spermicidal activity in Belgian rabbit assessed as decrease in pregnancy rate at 50 mg via intravaginal instillation measured 30 to 34 days post gestation period; format: functional; outline: as §3
Oryctolagus cuniculus [24] = test: In vivo spermicidal activity in Belgian rabbit assessed as decrease in litter size at 25 mg via intravaginal instillation measured 30 to 34 days post gestation period; format: functional; design: scale not given: the % may be the effect or the level left; outline: as §3

SMILES | MIC (Trichomonas vaginalis [1]) | MIC (Cryptococcus neoformans) | MIC (Candida albicans) | Ratio (Trichomonas vaginalis [3]) | MEC [4] | MIC (Candida parapsilosis) | MIC (Sporothrix schenckii) | MIC [5] | MIC (Trichomonas vaginalis [6]) | Activity (Trichomonas vaginalis [7]) | Activity (Trichomonas vaginalis [8]) | Activity (Trichomonas vaginalis [9]) | IC50 [10] | IC50 (HeLa) | Selectivity Index [12] | Selectivity Index [13] | also measured
CN(Cc1ccccc1)C(=S)SSC(=S)N(C)Cc1ccccc1 | 31.8 µM (≈ 12.5 µg/mL) | 7.9 µM (≈ 3.1 µg/mL) | 31.8 µM (≈ 12.5 µg/mL) | 4 | >1% | > 127 µM | 31.8 µM (≈ 12.5 µg/mL) | 63.6 µM (≈ 25 µg/mL) | 7.9 µM (≈ 3.1 µg/mL) |  |  |  |  |  |  |  | Selectivity ratio (Trichomonas vaginalis [2]): 4
Cc1ncc([N+](=O)[O-])n1CCO [METRONIDAZOLE] | 292 µM (≈ 50 µg/mL) |  |  |  |  |  |  |  | 11.6 µM (≈ 1.99 µg/mL) | 0.5 g | 7.59 mm2 | 15 mm2 |  |  |  |  | Selectivity ratio (Trichomonas vaginalis [2]): 25
CN(C)C(=S)SSC(=S)N(C)C [THIRAM] | 12.9 µM (≈ 3.1 µg/mL) | 3.2 µM (≈ 0.769 µg/mL) | 6.5 µM (≈ 1.56 µg/mL) | 16 | 0.01% | 51.8 µM (≈ 12.5 µg/mL) | 51.8 µM (≈ 12.5 µg/mL) | 6.5 µM (≈ 1.56 µg/mL) | 12.9 µM (≈ 3.1 µg/mL) | 0.3 g | 4.45 mm2 | 15 mm2 | 8390 µM | 2430 µM | 188 | 188 | Activity (Trichomonas vaginalis [11]): Active
S=C(SSC(=S)N1CCN(CCN2CCOCC2)CC1)N1CCN(CCN2CCOCC2)CC1 | 45.5 µM (≈ 25 µg/mL) | > 91 µM | > 91 µM | 2 | 0.005% | > 91 µM | 91 µM (≈ 49.9 µg/mL) | 91 µM (≈ 49.9 µg/mL) | 22.7 µM (≈ 12.5 µg/mL) |  |  |  | 6480 µM | 169 µM | 7 | 3 | 
CCCCN1CCN(C(=S)SSC(=S)N2CCN(CCCC)CC2)CC1 | 28.7 µM (≈ 12.5 µg/mL) | 114 µM (≈ 49.6 µg/mL) | 57.4 µM (≈ 25 µg/mL) | 4 | 0.001% | 57.4 µM (≈ 25 µg/mL) | 114 µM (≈ 49.6 µg/mL) | 114 µM (≈ 49.6 µg/mL) | 14.3 µM (≈ 6.22 µg/mL) |  |  |  | 832 µM | 359 µM | 25 | 12 | Activity (Oryctolagus cuniculus [14]): Dose-dependent effect; Efficacy (Oryctolagus cuniculus [15]): 62.5%; Activity (Oryctolagus cuniculus [16]): 67%; Activity (Sperm): Active; Efficacy (Oryctolagus cuniculus [17]): 50%; Activity (Oryctolagus cuniculus [18]): 74%; Efficacy (Oryctolagus cuniculus [19]): 37.5%; Activity (Oryctolagus cuniculus [20]): 76%
S=C(SSC(=S)N1CCCC1)N1CCCC1 [BIS(PYRROLIDINYLTHIOCARBONYL)DISULFIDE] | 10.6 µM (≈ 3.1 µg/mL) | 2.6 µM (≈ 0.761 µg/mL) | 10.6 µM (≈ 3.1 µg/mL) | 16 | 1% | 21.3 µM (≈ 6.23 µg/mL) | 21.3 µM (≈ 6.23 µg/mL) | 10.6 µM (≈ 3.1 µg/mL) | 10.6 µM (≈ 3.1 µg/mL) |  |  |  |  |  |  |  | 
S=C(SSC(=S)N1CCCCCC1)N1CCCCCC1 | 35.8 µM (≈ 12.5 µg/mL) | 4.4 µM (≈ 1.53 µg/mL) | 8.9 µM (≈ 3.1 µg/mL) | 4 | >1% | 143 µM (≈ 49.9 µg/mL) | 17.9 µM (≈ 6.24 µg/mL) | 17.9 µM (≈ 6.24 µg/mL) | 286 µM (≈ 99.7 µg/mL) |  |  |  |  |  |  |  | 
N#CCCCN1CCN(C(=S)SSC(=S)N2CCN(CCCC#N)CC2)CC1 | 6.8 µM (≈ 3.11 µg/mL) | > 109 µM | > 109 µM | 16 | 0.001% | > 109 µM | 109 µM (≈ 49.8 µg/mL) | 109 µM (≈ 49.8 µg/mL) | 6.8 µM (≈ 3.11 µg/mL) | 0.3 g | 5.75 mm2 | 15 mm2 | 6110 µM | 2510 µM | 368 | 368 | Activity (Oryctolagus cuniculus [14]): Dose-dependent effect; Activity (Trichomonas vaginalis [11]): Active; Activity (Oryctolagus cuniculus [16]): 90%; Efficacy (Oryctolagus cuniculus [21]): 100%; Activity (Oryctolagus cuniculus [22]): 100%; Efficacy (Oryctolagus cuniculus [23]): 100%; Efficacy (Oryctolagus cuniculus [19]): 85.7%; Activity (Oryctolagus cuniculus [24]): 100%
C=CCN1CCN(C(=S)SSC(=S)N2CCN(CC=C)CC2)CC1 | 62 µM (≈ 25 µg/mL) | > 124 µM | 62 µM (≈ 25 µg/mL) | 2 | 0.001% | 124 µM (≈ 49.9 µg/mL) | > 124 µM | 124 µM (≈ 49.9 µg/mL) | 15.5 µM (≈ 6.24 µg/mL) |  |  |  | 3610 µM | 1340 µM | 86 | 21 | 
S=C(SCCN1CCCC1)N1CCN(C(=S)SSC(=S)N2CCN(C(=S)SCCN3CCCC3)CC2)CC1 | > 149 µM | 74.7 µM (≈ 50 µg/mL) | 74.7 µM (≈ 50 µg/mL) |  | 0.002% | 74.7 µM (≈ 50 µg/mL) | 74.7 µM (≈ 50 µg/mL) | 74.7 µM (≈ 50 µg/mL) | 46.7 µM (≈ 31.2 µg/mL) |  |  |  | 6080 µM | 2740 µM | 58 | > 18 | 
